# Screens from PubChem BioAssay.
# GASC-1 inh: blocks human GASC-1 demethylase activity; Q9H3R0; GST-JMJD2C(1-420) H3K9me3 demethylation, DELFIA europium; inhibition, % at 2.35 µM; hit rate 0.069% among 330,000; AID 2099;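 active = more than half of a compound's replicate wells show inhibition beyond 50%, single wells judged on their own value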;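 note: signal counts dimethyl H3K9 product captured on neutravidin plate; 0% = median of DMSO wells and 100% = 0.3 times that DMSO median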
# Target sequence (Q9H3R0 1-420 limits assumed): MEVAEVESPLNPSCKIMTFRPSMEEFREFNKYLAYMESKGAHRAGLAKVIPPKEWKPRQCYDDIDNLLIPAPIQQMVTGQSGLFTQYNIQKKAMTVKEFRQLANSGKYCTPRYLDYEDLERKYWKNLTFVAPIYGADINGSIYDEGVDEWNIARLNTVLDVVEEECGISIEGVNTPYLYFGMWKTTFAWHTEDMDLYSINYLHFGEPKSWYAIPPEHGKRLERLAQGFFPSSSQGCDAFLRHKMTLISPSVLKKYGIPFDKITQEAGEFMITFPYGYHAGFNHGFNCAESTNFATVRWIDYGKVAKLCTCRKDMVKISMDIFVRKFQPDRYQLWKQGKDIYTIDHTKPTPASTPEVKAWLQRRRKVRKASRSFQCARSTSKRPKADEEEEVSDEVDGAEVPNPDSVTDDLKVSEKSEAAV
# T cell modulator: modulates CD8 T cell binding to vesicles; 2C CD8+ T cell-vesicle binding, flow cytometry; active compounds read low; response (vesicle binding), % at 7 µM; hit rate 0.068% among 330,000; AID 2052;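 active = response, share of CD8 T cells binding vesicles, and their 90th percentile fluorescence all below set limits, cut at about 80% in these data, passing the limit was not always enough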;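 note: values below 100% mean blocked vesicle binding to the CD8+ T cells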
#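 material = purified 2C TCR transgenic mouse naive CD8+ T cells | controls = Unloaded micro-vesicles (low), QL9 vesicles with 0.7% DMSO (high) | detection = cytometric PE anti-B7-1 and Alexa647 anti-CD8 signals after 1% paraformaldehyde fixation | incubation = binding step 1.5 h, 37 °C, antibody labelling 20 min, ice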
# HIF act: HIF pathway transcriptional activation; AID 1910; hit rate 0.32% among 300,000; activation, % at 7.5 µM (by protocol); U2OS HRE-luciferase reporter, luminescence; normalized: DMSO 0%, desferrioxamine 100%;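 active = mean activation of at least 10% of the iron chelator positive control signal, with at least half of replicates also reaching 10%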
# SUMO Mot1 rescue: SUMOylation pathway inhibition by Mot1-301 growth rescue | S. cerevisiae Mot1-301 growth rescue, ATP luminescence, 38.5C; percent above DMSO median, 100 means doubled | hit rate 1% among 320,000 | growth rescue, % at 18.8 µM;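 active = every valid replicate shows activation above 250% relative to neutral control wells; inactive = the rest, any valid replicate at or below 250%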;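 note: OY570 slx delta 5 strain wells were the positive control but not used for scaling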
# Yeast Mot1 SUMO: yeast SUMO pathway inhibition in dose response; shares compounds with SUMO Mot1 rescue; S. cerevisiae Mot1-301 galactose growth, ATP luminescence, 24 h; -100 = growth of slx-deleted rescue strain; growth activity, percent, % at 42 µM; 2,300 tested, under 10 active;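 active = Signal drops as the depositor expects, and the fitted half-maximal dose is no more than ten times the top valid tested dose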;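 note: more negative values mean stronger growth rescue toward the control strain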
# * hit, by the source's call; i = inactive; · = no result shown; + = active, no number; [ ] = another dose, or the depositor's remark. Most compounds without a hit are left out; they make up all but 1.4% or so of the library.
SMILES,GASC-1 inh,T cell modulator,HIF act,SUMO Mot1 rescue,Yeast Mot1 SUMO
Cc1cc2ccccn2c1C(=O)c1cccc([N+](=O)[O-])c1,-9,198,-1,-22,·
Cn1nc(C(=O)NC2CCCCCC2)ccc1=O,11,412,0,159,·
COc1ccc(CN2C(=O)c3c(c(C)n(C)c3C)C2C(=O)NC2CCC(C)CC2)cc1 (centres undefined),-4,398,-2,697*,-1
CN1C(=O)c2ccc(NC(=S)NC(=O)C(C)(C)C)cc2C1=O,-4,318,1,439*,0
COc1ccc(Cl)cc1S(=O)(=O)N1CCC(C(=O)NCCc2ccccc2)CC1,9,327,0,5,·
COCCn1c(SCC(=O)NC(=O)NC2CCCC2)nc2ccccc2c1=O,6,271,·,-12,·
CCOC(=O)C(C)(C)Sc1nc2c(cnn2-c2ccc(C)cc2)c(=O)[nH]1,3,290,0,373*,1
C=CCn1c(-c2ccc(N)cc2)nc2ccccc21,2,264,·,265,·
COc1ccccc1NC(=O)Nc1ccc(Cl)c(S(=O)(=O)Nc2ccccc2OC)c1,5,91,-1,390*,0
CN(C)c1ccc(/C=C/c2cccc[n+]2[O-])cc1,5,505,2,584*,0
CCn1cc(C(=O)N(C)c2ccc(OC)cc2OC)c2cc(OC)c(OC)cc2c1=O,-3,416,0,415*,0
CC1CCCCN1C(=O)C(Cc1ccccc1)N1C(=O)C2CCCCC2C1=O (centres undefined),5,115,0,862*,-1
O=C1c2cccc3c(N4CCCCC4)ccc(c23)C(=O)N1CCO,2,706,3,424*,1
CSc1ccc(CC(=O)N2CCC(n3nccc3NC(=O)C3CC3)CC2)cc1,4,0,2,21,·
COC(=O)[C@@]12CCCCN1[C@H](c1ccc(-c3cccc(Cl)c3)cc1)[C@H]1C(=O)N(C)C(=O)[C@H]12,2,278,0,322,·
CCOc1ccccc1N1CCN(Cc2cccc(OC)c2O)CC1,-3,478,0,-2,·
CS(=O)(=O)N1CCN(C(=O)c2cc(-c3cccnc3)nc3ccc(Cl)cc23)CC1,-4,364,0,-2,·
CC1Cc2cc(S(=O)(=O)NCCc3ccccc3)ccc2N1C(=O)C1CC1 (centres undefined),1,302,0,10,·
Oc1ccc(CN2CCCCC2)c2cccnc12,1,286,1,13,·
CN=C1SC(CC(=O)Nc2sc3c(c2C#N)CCCC3)C(=O)N1C (centres undefined),-8,286,0,364*,0
Cc1cc(-c2nnc(SCC(=O)Nc3ccc(Br)cc3F)n2N)n[nH]1,-2,100,-1,5,·
CCOc1ccc(C(=O)NC(=S)Nc2ccccn2)cc1[N+](=O)[O-],-5,418,1,-6,·
COc1cccc(OC)c1C(=O)N1CCN(Cc2ccccc2C)CC1,75,317,0,359*,1
N#C/C(=C\c1ccccc1O)C(=O)Nc1ccccn1,22,272,0,58,·
COc1ccc(NC(=O)c2ccc(-c3csc(C)n3)cc2)cc1,-5,403,-22,796*,0
SMILES,GASC-1 inh,T cell modulator,HIF act,SUMO Mot1 rescue,Yeast Mot1 SUMO
Cc1ccc(-n2c(C)cc(/C=N/NC(=O)c3ccncc3)c2C)cc1C,-3,236,0,753*,0
CCN1CCCC1CN(Cc1cc2ccc(C)cc2[nH]c1=O)C(=S)Nc1ccc(OC)cc1OC (centres undefined),-1,246,-1,562*,0
COc1ccc2c(c1)OC[C@H]1[C@H]2N2C(=O)c3cc(C)ccc3NC(=O)[C@@]2(C)[C@H]1c1ccccc1,10,316,·,+,0
O=C(CSc1nc(-c2ccccc2)cc(=O)[nH]1)Nc1ccc(Br)cc1,8,149,-25,423*,-1
COc1ccc(C)cc1S(=O)(=O)N1CCC(C(=O)NCCc2ccccc2)CC1,-32,230,2,413*,0
Cn1cc(Br)c(C(=O)Nc2nccs2)n1,2,267,0,626*,0
COc1ccc(OC)c(NC(=O)Cc2coc3ccc(C)cc23)c1,7,731,·,2,·
CCOc1cc(S(=O)(=O)NCc2ccc3c(c2)OCO3)c(C)cc1C,6,210,0,701*,0
CCOC(=O)C(NCCOC)(NC(C)=O)C(F)(F)F (centres undefined),0,225,0,-10,·
O=C(CSc1nc(=O)n2ccccc2n1)NC1CCCCC1,-1,94,0,-2,·
Cc1cc(C)cc(N2C(=O)CC(Sc3ncn[nH]3)C2=O)c1 (centres undefined),-81,134,0,452*,-2
CCOc1ncccc1C(=O)OCC(=O)N(CC)c1ccccc1,4,326,-1,439*,0
CCCCC(=O)NCCc1ccc(S(N)(=O)=O)cc1,-185,482,0,+,0
O=c1cc(-c2ccc(O)cc2)oc2c(C3O[C@H](CO)[C@@H](O)[C@H](O)[C@H]3O)c(O)cc(O)c12 (some centres undefined),·,443,·,13,·
Cc1ccc(NC(=O)CSCC(=O)Nc2ccccc2C(=O)N2CCCCC2)cc1,3,411,1,-1,·
CCOC(=O)COc1nc(-c2ccc(C)cc2)cc(-c2ccco2)c1C#N,-3,257,0,400*,0
COc1ccc(/C=N/NC(=O)c2nnn(-c3nonc3N)c2-c2cccs2)cc1OC,13,207,0,399*,-1
CCCCn1c(N)c(N(CC(C)C)C(=O)c2cc(-c3ccc(OC)c(OC)c3)nc3ccccc23)c(=O)[nH]c1=O,-8,434,0,-11,·
CNS(=O)(=O)c1ccc2c(c1)oc(=O)c1cc(S(=O)(=O)NC)ccc12,6,373,0,6,·
O=C(OCC(=O)N1CCCc2ccccc21)c1c(F)cccc1F,-12,441,-1,165,·
Cc1nnc(NC(=O)c2cccc(S(=O)(=O)N3CCCC3)c2)s1,3,406,0,576*,1
CCN(C(=O)Cn1nc(C)c([N+](=O)[O-])c1C)c1c(N)n(Cc2ccccc2)c(=O)[nH]c1=O,-30,390,-2,376*,1
Cc1ccc(-n2c(C(C)C)nc3oc4ccccc4c(=O)c3c2=O)cc1,-5,238,3,-16,·
COc1ccccc1C1=NOC(C)(c2nnc(Cc3ccccc3)o2)C1 (centres undefined),-1,826,1,7,·
Cc1cc(O)ccc1N/C=C1\CCCC1=O,-25,478,-1,4,·
SMILES,GASC-1 inh,T cell modulator,HIF act,SUMO Mot1 rescue,Yeast Mot1 SUMO
CC(C(=O)Nc1ccccc1-c1ccccc1)N1CCN(Cc2ccccc2)CC1 (centres undefined),4,330,0,528*,0
N#Cc1ccc(Oc2ccc(S(=O)(=O)N3CCCC3)cn2)cc1,12,415,0,3,·
O=C(CSc1nnc(-c2ccccc2O)o1)Oc1ccc(Br)cc1,-9,286,0,-22,·
CCOC(=O)C1C(c2ccc(C)o2)NC(=O)NC1(O)C(F)(F)F (centres undefined),-2,84,0,459*,1
Cc1cc(N2CCN(C)CC2)nc2ccc(NC(=S)N3CCC4(CC3)OCCO4)cc12,1,200,1,+,0
Cc1nc(C)n(CC(=O)N2CCCC(C(=O)c3cccc4ccccc34)C2)n1 (centres undefined),-1,150,1,365*,-1
